The values below come from ChEMBL document CHEMBL4004834, “Transition State-Based Sialyltransferase Inhibitors: Mimicking Oxocarbenium Ion by Simple Amide” (J Med Chem, 2017).

Molecules are shown by their SMILES.

Experiment [1] addresses T1, Beta-galactoside alpha-2,6-sialyltransferase 1 (Homo sapiens) (UniProt P15907).
T1 sequence (whole entry): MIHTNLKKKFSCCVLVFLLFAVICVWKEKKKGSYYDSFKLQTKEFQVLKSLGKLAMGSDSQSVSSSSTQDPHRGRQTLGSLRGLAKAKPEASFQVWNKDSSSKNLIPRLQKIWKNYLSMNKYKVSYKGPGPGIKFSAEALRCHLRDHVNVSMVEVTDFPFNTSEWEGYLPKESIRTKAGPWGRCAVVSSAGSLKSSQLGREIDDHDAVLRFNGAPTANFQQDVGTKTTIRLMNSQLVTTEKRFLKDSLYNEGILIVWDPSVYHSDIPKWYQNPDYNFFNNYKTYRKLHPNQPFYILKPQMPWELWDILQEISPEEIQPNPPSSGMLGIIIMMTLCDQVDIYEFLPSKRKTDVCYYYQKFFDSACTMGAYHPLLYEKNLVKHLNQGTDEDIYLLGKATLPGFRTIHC
Description: Inhibition of recombinant human N-terminal His-tagged ST6Gal-1 (44 to 406 residues) at 1 uM using CMP-Neu5Ac as substrate […] by UV/RP-HPLC method. Put shortly:
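hST6Gal-I (aa 44-406), 80 ng per reaction, in pH 6.5 Mes buffer with 2 mM MnCl2 and 0.5% Triton X-100. Inhibitor at 1 µM with CMP-Neu5Ac (250 µM stock) and p-nitrophenyl LacNAc acceptor (5 mM stock), 37 °C, 30 min. Quenched by water and 95 °C for 2 min. Product read by RP-HPLC at 300 nm; donor consumption kept below 15%. Duplicates averaged.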

For experiment [2], the target named is T1, Beta-galactoside alpha-2,6-sialyltransferase 1 (Homo sapiens). Description: Inhibition of recombinant human ST6Gal-1 (44 to 406 residues) assessed as ratio of CMP-Neu5Ac Km to compound Ki […] by UV/RP-HPLC method.
The target in experiment [3] is T2, Beta-galactoside alpha-2,6-sialyltransferase 1 (Homo sapiens, UniProt P15907).
T2 sequence (P15907 whole entry): T1 sequence (whole entry)
Put plainly: Inhibition of recombinant human N-terminal His-tagged ST6Gal-1 (44 to 406 residues) using CMP-Neu5Ac as substrate […] by UV/RP-HPLC method.

For `Nc1ccn([C@@H]2O[C@H](COP(=O)(O)O[C@@H](c3cccc(Oc4ccccc4)c3)P(=O)(O)O)[C@@H](O)[C@H]2O)c(=O)n1`, the inhibition in experiment [1] came to 87.6%. Further, in experiment [2], the Ratio is 2190. Besides, the Ki in experiment [3] was found to be 19 nM.

Regarding `Nc1ccn([C@@H]2O[C@H](COP(=O)(O)OC(C3CCCC3)P(=O)(O)O)[C@@H](O)[C@H]2O)c(=O)n1` (some centres undefined), the Ratio in experiment [2] was 7.1.

For `CC(=O)N[C@H]1[C@H](Oc2ccccc2)OC(C(OP(=O)(O)OC[C@H]2O[C@@H](n3ccc(N)nc3=O)[C@H](O)[C@@H]2O)P(=O)(O)O)=C[C@@H]1O` (stereo in doubt; 1-h) [listing 1 of 2 here], in experiment [3], the Ki turned out to be 29 nM.

As for `CC(=O)N[C@H]1[C@H](Oc2ccccc2)OC(C(OP(=O)(O)OC[C@H]2O[C@@H](n3ccc(N)nc3=O)[C@H](O)[C@@H]2O)P(=O)(O)O)=C[C@@H]1O` (stereo in doubt; 1-h) [listing 2 of 2 here], in experiment [2], the Ratio is 1580.

Consider `CC(=O)N[C@H]1[C@H](Oc2ccccc2)OC(C(OP(=O)(O)OC[C@H]2O[C@@H](n3ccc(N)nc3=O)[C@H](O)[C@@H]2O)P(=O)(O)O)=C[C@@H]1O` (stereo in doubt; 1-l) [listing 1 of 2 here], for which the Ki in experiment [3] was found to be 690 nM.

With `CC(=O)N[C@H]1[C@H](Oc2ccccc2)OC(C(OP(=O)(O)OC[C@H]2O[C@@H](n3ccc(N)nc3=O)[C@H](O)[C@@H]2O)P(=O)(O)O)=C[C@@H]1O` (stereo in doubt; 1-l) [listing 2 of 2 here], the Ratio in experiment [2] came to 67.

For the molecule `Nc1ccn([C@@H]2O[C@H](COP(=O)(O)OC(c3ccccc3)P(=O)(O)O)[C@@H](O)[C@H]2O)c(=O)n1` (stereo in doubt; 2h) [listing 1 of 2 here], the Ki in experiment [3] is 200 nM.

In the case of `Nc1ccn([C@@H]2O[C@H](COP(=O)(O)OC(c3ccccc3)P(=O)(O)O)[C@@H](O)[C@H]2O)c(=O)n1` (stereo in doubt; 2h) [listing 2 of 2 here], the Ratio in experiment [2] was 230.

Regarding `Nc1ccn([C@@H]2O[C@H](COP(=O)(O)OC(c3ccccc3)P(=O)(O)O)[C@@H](O)[C@H]2O)c(=O)n1` (stereo in doubt; 2l) [listing 1 of 2 here], the Ki in experiment [3] stood at 1000 nM.

As to `Nc1ccn([C@@H]2O[C@H](COP(=O)(O)OC(c3ccccc3)P(=O)(O)O)[C@@H](O)[C@H]2O)c(=O)n1` (stereo in doubt; 2l) [listing 2 of 2 here], the Ratio in experiment [2] is 46.

For `CC(=O)NC[C@@H]1CCC(OP(=O)(O)OC[C@H]2O[C@@H](n3ccc(N)nc3=O)[C@H](O)[C@@H]2O)(P(=O)(O)O)[C@H]1OCc1ccccc1` (stereo in doubt; 4-h), the Ratio in experiment [2] was 1490.

As to `CC(=O)NC[C@@H]1CCC(OP(=O)(O)OC[C@H]2O[C@@H](n3ccc(N)nc3=O)[C@H](O)[C@@H]2O)(P(=O)(O)O)[C@H]1OCc1ccccc1` (stereo in doubt; 4-l), the Ratio in experiment [2] is 87.

Turning to `Nc1ccn([C@@H]2O[C@H](COP(=O)(O)OC(CNC(=O)c3ccccc3)P(=O)(O)O)[C@@H](O)[C@H]2O)c(=O)n1` (stereo in doubt; 5a-l) [listing 1 of 2 here], the inhibition constant (Ki) in experiment [3] was 174 nM.

As to `Nc1ccn([C@@H]2O[C@H](COP(=O)(O)OC(CNC(=O)c3ccccc3)P(=O)(O)O)[C@@H](O)[C@H]2O)c(=O)n1` (stereo in doubt; 5a-l) [listing 2 of 2 here], in experiment [1], the inhibition worked out at 61.7%. Also, the Ratio in experiment [2] came to 239.

As for `Nc1ccn([C@@H]2O[C@H](COP(=O)(O)OC(CNC(=O)c3ccccc3)P(=O)(O)O)[C@@H](O)[C@H]2O)c(=O)n1` (stereo in doubt; 5a-s) [listing 1 of 2 here], the Ki in experiment [3] worked out at 16 nM.

For `Nc1ccn([C@@H]2O[C@H](COP(=O)(O)OC(CNC(=O)c3ccccc3)P(=O)(O)O)[C@@H](O)[C@H]2O)c(=O)n1` (stereo in doubt; 5a-s) [listing 2 of 2 here], the inhibition in experiment [1] was found to be 88.9%. Moreover, the Ratio in experiment [2] amounted to 2600.

`Nc1ccn([C@@H]2O[C@H](COP(=O)(O)OC(C(=O)Nc3ccccc3)P(=O)(O)O)[C@@H](O)[C@H]2O)c(=O)n1` (stereo in doubt; 5b-l) [listing 1 of 2 here]: the Ki in experiment [3] came out at 122 nM.

On to `Nc1ccn([C@@H]2O[C@H](COP(=O)(O)OC(C(=O)Nc3ccccc3)P(=O)(O)O)[C@@H](O)[C@H]2O)c(=O)n1` (stereo in doubt; 5b-l) [listing 2 of 2 here], for which the inhibition in experiment [1] worked out at 67.7%. The Ratio in experiment [2] was found to be 341.

As to `Nc1ccn([C@@H]2O[C@H](COP(=O)(O)OC(C(=O)Nc3ccccc3)P(=O)(O)O)[C@@H](O)[C@H]2O)c(=O)n1` (stereo in doubt; 5b-s) [listing 1 of 2 here], the Ki in experiment [3] was 106 nM.

On to `Nc1ccn([C@@H]2O[C@H](COP(=O)(O)OC(C(=O)Nc3ccccc3)P(=O)(O)O)[C@@H](O)[C@H]2O)c(=O)n1` (stereo in doubt; 5b-s) [listing 2 of 2 here], for which the inhibition in experiment [1] came out at 69.7%. In addition, in experiment [2], the Ratio was 393.

`Nc1ccn([C@@H]2O[C@H](COP(=O)(O)OC(C(=O)N3CCCC3)P(=O)(O)O)[C@@H](O)[C@H]2O)c(=O)n1` (stereo in doubt; 5c-S) [listing 1 of 2 here]: the Ki in experiment [3] was 60 nM.

On to `Nc1ccn([C@@H]2O[C@H](COP(=O)(O)OC(C(=O)N3CCCC3)P(=O)(O)O)[C@@H](O)[C@H]2O)c(=O)n1` (stereo in doubt; 5c-S) [listing 2 of 2 here], for which, in experiment [1], the inhibition came out at 77%. Also, in experiment [2], the Ratio was determined as 694.

For `Nc1ccn([C@@H]2O[C@H](COP(=O)(O)OC(C(=O)N3CCCC3)P(=O)(O)O)[C@@H](O)[C@H]2O)c(=O)n1` (stereo in doubt; 5c-l) [listing 1 of 2 here], the Ki in experiment [3] was 165 nM.

Turning to `Nc1ccn([C@@H]2O[C@H](COP(=O)(O)OC(C(=O)N3CCCC3)P(=O)(O)O)[C@@H](O)[C@H]2O)c(=O)n1` (stereo in doubt; 5c-l) [listing 2 of 2 here], the inhibition in experiment [1] came out at 65.7%. Besides, the Ratio in experiment [2] was found to be 252.

As to `Nc1ccn([C@@H]2O[C@H](COP(=O)(O)OC(C(=O)N3CCCCC3)P(=O)(O)O)[C@@H](O)[C@H]2O)c(=O)n1` (stereo in doubt; 5d-l) [listing 1 of 2 here], the Ki in experiment [3] came out at 45 nM.

In the case of `Nc1ccn([C@@H]2O[C@H](COP(=O)(O)OC(C(=O)N3CCCCC3)P(=O)(O)O)[C@@H](O)[C@H]2O)c(=O)n1` (stereo in doubt; 5d-l) [listing 2 of 2 here], the inhibition in experiment [1] is 80.3%. Moreover, the Ratio in experiment [2] was 925.

Regarding `Nc1ccn([C@@H]2O[C@H](COP(=O)(O)OC(C(=O)N3CCCCC3)P(=O)(O)O)[C@@H](O)[C@H]2O)c(=O)n1` (stereo in doubt; 5d-s) [listing 1 of 2 here], in experiment [3], the Ki was 20 nM.

Turning to `Nc1ccn([C@@H]2O[C@H](COP(=O)(O)OC(C(=O)N3CCCCC3)P(=O)(O)O)[C@@H](O)[C@H]2O)c(=O)n1` (stereo in doubt; 5d-s) [listing 2 of 2 here], in experiment [1], the inhibition is 86.3%. Moreover, the Ratio in experiment [2] amounted to 2080.

As for `Nc1ccn([C@@H]2O[C@H](COP(=O)(O)OC(CN3C(=O)CCC3=O)P(=O)(O)O)[C@@H](O)[C@H]2O)c(=O)n1` (stereo in doubt; 5e-l), the inhibition in experiment [1] amounted to 15.1%.

Take `Nc1ccn([C@@H]2O[C@H](COP(=O)(O)OC(CN3C(=O)CCC3=O)P(=O)(O)O)[C@@H](O)[C@H]2O)c(=O)n1` (stereo in doubt; 5e-s) [listing 1 of 2 here]: the Ki in experiment [3] was determined as 224 nM.

For the molecule `Nc1ccn([C@@H]2O[C@H](COP(=O)(O)OC(CN3C(=O)CCC3=O)P(=O)(O)O)[C@@H](O)[C@H]2O)c(=O)n1` (stereo in doubt; 5e-s) [listing 2 of 2 here], the inhibition in experiment [1] came to 58.8%. In addition, in experiment [2], the Ratio came to 186.

Take `Nc1ccn([C@@H]2O[C@H](COP(=O)(O)OC(CN3C(=O)c4ccccc4C3=O)P(=O)(O)O)[C@@H](O)[C@H]2O)c(=O)n1` (stereo in doubt; 5f-l): the inhibition in experiment [1] amounted to 14.3%.

Consider `Nc1ccn([C@@H]2O[C@H](COP(=O)(O)OC(CN3C(=O)c4ccccc4C3=O)P(=O)(O)O)[C@@H](O)[C@H]2O)c(=O)n1` (stereo in doubt; 5f-s), for which, in experiment [1], the inhibition was found to be 34.5%.
